Activity calls are given as the source filed them. The calls are words filed in the database; no cut-off is given here.
How the values were obtained:
[1] = test system: MCF7; test: Inhibition of HIF1alpha RNA translation in human MCF7 cells at 10 ug/mL pretreated for 1 hr prior to metabolic labeling by SDS-PAGE analysis; type: functional, cell-based
In short: (§1)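 MCF7 cells held 1 h in DMEM without L-glutamine, cysteine and methionine, with 10% dialysed FCS and 2 mM glutamine. Then pretreated 1 h with compound, cycloheximide 10 μg/mL or DMSO, and labelled 2 h with [35S] amino acids (0.75 MBq/mL) plus CoCl2 100 μM. RIPA lysates immunoprecipitated overnight at 4 °C with anti-HIF1α or isotype IgG; SDS-PAGE, phosphorimaging. Three independent experiments.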

[2] = test system: MEF; test: Inhibition of mTORC1 in PTEN-/- MEF cells assessed as reduction of p70S6K phosphorylation after 3 hrs by immunoblotting analysis; type: cell-based; settings: Mus musculus
In short: (§2)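 PTEN+/+ and PTEN−/− MEFs exposed to a concentration series, DMSO or nothing for 3 h. Immunoblots for phospho-p70 S6K T389, total p70 S6K and β-actin.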

[3] = test system: MEF; test: Inhibition of mTORC1 in p53-/-TSC+/+ MEF cells assessed as reduction of p70S6K phosphorylation after 3 hrs by immunoblotting analysis; type: cell-based; settings: Mus musculus
In short: (§3)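 p53−/−TSC2+/+ and p53−/−TSC2−/− MEFs in standard serum-containing medium exposed to a concentration series, DMSO (matched to 20 μM) or nothing for 3 h. Immunoblots for phospho-p70 S6K T389, total p70 S6K and β-actin. Mean ± SD of three independent experiments; ANOVA with Tukey's test within each line, t test between lines.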

[4] = test system: MEF; test: Inhibition of mTORC1 in PTEN+/+ MEF cells assessed as reduction of p70S6K phosphorylation after 3 hrs by immunoblotting analysis; type: cell-based; settings: Mus musculus; in short: as §2
[5] = test system: MEF; test: Inhibition of mTORC1 in p53-/-TSC2+/+ MEF cells assessed as reduction of p70S6K phosphorylation at threonine 389 after 3 hrs by immunoblotting analysis; type: cell-based; settings: Mus musculus; in short: as §3
[6] = target: Mitogen-activated protein kinase; ERK1/ERK2 (Homo sapiens) (UniProt P27361+P28482); test: Induction of ERK1/2 phosphorylation at threonine 202/tyrosine 204 in human MCF7 cells after 3 hrs by immunoblotting analysis; type: cell-based
Sequence of Mitogen-activated protein kinase; ERK1/ERK2 (Homo sapiens) (P27361 whole entry, looked up): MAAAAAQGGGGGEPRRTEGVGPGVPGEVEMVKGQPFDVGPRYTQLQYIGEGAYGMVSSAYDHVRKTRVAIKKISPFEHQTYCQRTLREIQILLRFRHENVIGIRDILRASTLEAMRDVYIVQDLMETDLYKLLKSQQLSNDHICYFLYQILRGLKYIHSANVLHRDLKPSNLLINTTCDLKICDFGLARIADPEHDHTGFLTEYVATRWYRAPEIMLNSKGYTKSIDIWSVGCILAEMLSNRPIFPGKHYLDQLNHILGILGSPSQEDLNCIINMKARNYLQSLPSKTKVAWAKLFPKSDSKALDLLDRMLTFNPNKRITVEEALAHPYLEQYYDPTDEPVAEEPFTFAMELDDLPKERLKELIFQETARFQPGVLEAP
Sequence of Mitogen-activated protein kinase; ERK1/ERK2 (Homo sapiens) (P28482 whole entry, looked up): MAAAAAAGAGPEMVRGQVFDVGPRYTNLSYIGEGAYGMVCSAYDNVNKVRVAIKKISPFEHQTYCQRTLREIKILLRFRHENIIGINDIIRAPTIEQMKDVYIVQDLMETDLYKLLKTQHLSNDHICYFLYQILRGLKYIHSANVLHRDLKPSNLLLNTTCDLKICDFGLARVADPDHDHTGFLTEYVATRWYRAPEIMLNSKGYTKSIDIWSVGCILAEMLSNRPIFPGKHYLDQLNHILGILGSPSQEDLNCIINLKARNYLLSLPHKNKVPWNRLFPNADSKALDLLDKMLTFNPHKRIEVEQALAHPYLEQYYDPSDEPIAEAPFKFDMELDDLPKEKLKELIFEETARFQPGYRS

[7] = test system: MEF; test: Effect on mTORC2 in p53-/-TSC2+/+ MEF cells assessed as as NDRG1 phosphorylation at threonine 346 after 3 hrs by immunoblotting analysis; type: cell-based; settings: Mus musculus
In short: (§4)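 p53−/−TSC2+/+ and p53−/−TSC2−/− MEFs in standard serum-containing medium exposed to compound, DMSO (matched to 20 μM) or nothing for 3 h. Immunoblots probed for phospho-AKT S473, total AKT, phospho-NDRG1 T346 and total NDRG1, with HSC70 as loading control.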

[8] = target: T1, mTORC1 (Homo sapiens) (UniProt P42345+Q8N122+Q9BVC4); test: Inhibition of mTORC1 in human MCF7 cells assessed as reduction of 4E-BP1 phosphorylation after 3 hrs by immunoblotting analysis; type: cell-based
T1 sequence (Q8N122 whole entry, looked up, other chains not shown): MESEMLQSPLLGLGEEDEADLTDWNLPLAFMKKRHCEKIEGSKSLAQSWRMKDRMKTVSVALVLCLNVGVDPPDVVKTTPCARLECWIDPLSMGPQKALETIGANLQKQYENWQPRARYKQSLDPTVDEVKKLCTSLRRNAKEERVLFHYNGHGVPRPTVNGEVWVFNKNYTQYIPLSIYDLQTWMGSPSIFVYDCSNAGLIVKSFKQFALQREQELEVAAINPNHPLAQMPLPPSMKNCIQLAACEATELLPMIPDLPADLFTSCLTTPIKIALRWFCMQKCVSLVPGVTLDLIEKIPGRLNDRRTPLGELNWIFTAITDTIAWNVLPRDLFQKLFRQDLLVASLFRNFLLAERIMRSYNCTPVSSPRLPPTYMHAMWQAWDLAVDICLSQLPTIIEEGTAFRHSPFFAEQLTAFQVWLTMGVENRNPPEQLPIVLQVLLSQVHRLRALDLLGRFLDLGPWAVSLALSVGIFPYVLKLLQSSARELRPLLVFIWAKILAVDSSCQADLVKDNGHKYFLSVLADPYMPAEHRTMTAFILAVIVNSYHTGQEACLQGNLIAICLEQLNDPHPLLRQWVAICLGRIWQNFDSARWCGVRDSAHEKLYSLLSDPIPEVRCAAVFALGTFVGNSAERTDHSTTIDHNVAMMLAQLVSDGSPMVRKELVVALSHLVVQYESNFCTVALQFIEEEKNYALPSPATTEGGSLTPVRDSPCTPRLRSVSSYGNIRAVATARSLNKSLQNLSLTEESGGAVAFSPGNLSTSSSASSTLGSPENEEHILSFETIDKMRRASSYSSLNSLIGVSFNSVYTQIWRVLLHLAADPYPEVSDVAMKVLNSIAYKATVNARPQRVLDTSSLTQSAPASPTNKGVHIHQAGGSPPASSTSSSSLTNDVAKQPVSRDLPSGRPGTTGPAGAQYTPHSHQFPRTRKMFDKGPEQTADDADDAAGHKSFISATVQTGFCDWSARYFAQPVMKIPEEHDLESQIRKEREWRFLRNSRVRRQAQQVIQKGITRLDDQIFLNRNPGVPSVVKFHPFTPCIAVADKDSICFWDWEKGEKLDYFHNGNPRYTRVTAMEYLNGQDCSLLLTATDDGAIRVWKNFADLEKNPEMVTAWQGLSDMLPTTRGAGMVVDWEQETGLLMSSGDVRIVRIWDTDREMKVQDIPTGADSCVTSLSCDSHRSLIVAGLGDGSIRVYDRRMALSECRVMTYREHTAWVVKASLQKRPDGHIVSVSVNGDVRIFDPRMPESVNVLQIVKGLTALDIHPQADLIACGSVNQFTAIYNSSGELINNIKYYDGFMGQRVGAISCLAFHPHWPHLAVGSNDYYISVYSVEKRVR
T1 sequence (Q9BVC4 whole entry, looked up, other chains not shown): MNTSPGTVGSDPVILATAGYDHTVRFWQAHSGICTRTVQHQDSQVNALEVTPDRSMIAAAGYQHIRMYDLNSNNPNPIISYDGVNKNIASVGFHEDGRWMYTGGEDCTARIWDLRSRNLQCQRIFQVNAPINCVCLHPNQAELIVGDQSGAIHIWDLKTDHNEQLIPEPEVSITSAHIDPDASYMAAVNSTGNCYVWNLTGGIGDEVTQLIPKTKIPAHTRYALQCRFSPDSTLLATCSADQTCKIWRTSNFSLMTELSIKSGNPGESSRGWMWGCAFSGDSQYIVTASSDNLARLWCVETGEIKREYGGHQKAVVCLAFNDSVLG
In short: (§5)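 MCF7 cells exposed to a concentration series, DMSO or nothing for 3 h, then immunoblotted. Repeated measures ANOVA with Tukey's test.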

[9] = target: T1, mTORC1 (Homo sapiens); test: Inhibition of mTORC1 in human MCF7 cells assessed as reduction of p70S6K phosphorylation at 20 uM after 15 mins by immunoblotting analysis; type: cell-based
In short: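 MCF7 cells exposed to 20 μM compound or DMSO over a time course; p70 S6K phosphorylation read by immunoblotting.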

[10] = test system: MEF; test: Effect on mTORC2 in p53-/-TSC2+/+ MEF cells assessed as Akt phosphorylation at serine 473 after 3 hrs by immunoblotting analysis; type: cell-based; settings: Mus musculus; in short: as §4
[11] = test system: MEF; test: Inhibition of growth in TSC2-deficient MEF cells after 6 days; type: functional, cell-based; settings: Mus musculus, 144 h
In short: (§6)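 Growth assay: p53−/−TSC2−/− and control MEFs plated at 1000 cells/well and treated next day with compound, DMSO or nothing. After 6 days relative cell number read by CellTiter 96 AQueous One, expressed as % of untreated. IC50 from curve fit; mean ± SD of three independent experiments.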

[12] = test system: MEF; test: Inhibition of mTORC1 in MEF cells assessed as reduction of p70S6K phosphorylation at threonine 389 at 2.5 to 5 uM after 3 hrs by immunoblotting analysis; type: cell-based; settings: Mus musculus; in short: as §2
[13] = test system: MCF7; test: Inhibition of Akt phosphorylation at threonine 308 in human MCF7 cells at 20 uM after 4 hrs by immunoblotting analysis; type: cell-based
In short: (§7)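 MCF7 cells given 20 μM compound or DMSO for up to 4 h. Immunoblots for phospho-AKT T308, phospho-AKT S473, total AKT and β-actin. Phospho signals normalised to total AKT; total AKT normalised to β-actin. Mean ± SD of three independent experiments; repeated measures ANOVA with Tukey's test.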

[14] = target: T1, mTORC1 (Homo sapiens); test: Inhibition of mTORC1 in human MCF7 cells assessed as reduction of p70S6K phosphorylation at threonine 389 after 3 hrs by immunoblotting analysis; type: cell-based; in short: as §5
[15] = test system: MCF7; test: Increase in mTORC2 activity in human MCF7 cells induction of Akt phosphorylation at serine 473 after 4 hrs by immunoblotting analysis; type: cell-based; in short: as §7
[16] = test system: MEF; test: Inhibition of mTORC1 in p53-/-TSC2-/- MEF cells assessed as reduction of p70S6K phosphorylation at threonine 389 after 3 hrs by immunoblotting analysis; type: cell-based; settings: Mus musculus; in short: as §3
[17] = target: AMP-activated protein kinase, AMPK (Homo sapiens) (UniProt P54646+O43741+P54619+Q9UGJ0+Q9Y478+Q13131+Q9UGI9); test: Induction of AMPK phosphorylation at threonine 172 in human MCF7 cells after 3 hrs by immunoblotting analysis; type: cell-based
[18] = test system: MEF; test: Increase in mTORC2 activity in p53-/-TSC2-/- MEF cells assessed as […] in NDRG1 phosphorylation at threonine 346 after 3 hrs by immunoblotting analysis; type: cell-based; settings: Mus musculus; in short: as §4
[19] = test system: MCF7; test: Induction of Akt phosphorylation at threonine 308 in human MCF7 cells after 4 hrs by immunoblotting analysis relative to total Akt; type: cell-based; in short: as §7
[20] = target: T2, Hypoxia inducible factors; HIF-1-alpha, HIF-2-alpha (Homo sapiens, UniProt Q16665+Q99814); test: Inhibition of Serine/threonine-protein kinase mTOR complex 1-mediated HIF1alpha RNA translation in human MCF7 cells at 20 uM pretreated for 1 hr prior to metabolic labeling by SDS-PAGE analysis; type: cell-based; in short: as §1
[21] = test system: MEF; test: Increase in mTORC2 activity in p53-/-TSC2-/- MEF cells assessed as […] of Akt phosphorylation at serine 473 after 3 hrs by immunoblotting analysis; type: cell-based; settings: Mus musculus; in short: as §4
[22] = target: T2, Hypoxia inducible factors; HIF-1-alpha, HIF-2-alpha; test: Inhibition of Serine/threonine-protein kinase mTOR complex 1-mediated HIF1alpha RNA translation in human MCF7 cells pretreated for 1 hr prior to metabolic labeling by SDS-PAGE analysis; type: cell-based; in short: as §1
[23] = test system: MEF; test: Inhibition of growth in wild type MEF cells after 6 days; type: functional, cell-based; settings: Mus musculus, 144 h; in short: as §6

## C[C@@H]1C[C@@H]([C@H](O)CC2CC(=O)NC(=O)C2)C(=O)[C@@H](C)C1
[1]
  inhibition: Active

## S=C=NCCc1ccccc1 [PHENETHYLISOTHIOCYANATE]
[2]
  inhibition: Active
[3]
  inhibition: Active
[4]
  inhibition: Active
[5]
  inhibition: Active
[6]
  Activity: Active
[7]
  Activity: inactive
[8]
  inhibition: Active
[9]
  inhibition: Active
[10]
  Activity: inactive
[11]
  IC50: 8 µM
[12]
  inhibition: Active
[13]
  inhibition: inactive
[14]
  inhibition: Active
[15]
  Activity: Active
[16]
  inhibition: inactive
[17]
  Activity: inactive
[18]
  Activity: Active
[19]
  fold change (FC): 3
[20]
  inhibition: Active
[21]
  Activity: Active
[22]
  IC50: 7.5 µM
[23]
  IC50: 4.7 µM

From ChEMBL document CHEMBL2203241, “Natural product-derived antitumor compound phenethyl isothiocyanate inhibits mTORC1 activity via TSC2” (J Nat Prod, 2012)
